According to ChEMBL document CHEMBL4725282, “Discovery of a Conformationally Constrained Oxazolidinone with Improved Safety and Efficacy Profiles for the Treatment of Multidrug-Resistant Tuberculosis” (J Med Chem, 2020):
pIC50: −log10 of the molar value. Values after ≈ are worked out from the molar mass of the structure shown.

What was measured:
[1] = test system: Mycobacterium tuberculosis; assay: Antitubercular activity against Mycobacterium tuberculosis isolate 12525 incubated for 7 days by microplate alamar blue assay; format: functional; conditions: isolate 12525, 168 h, time 7 day
In short: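 MIC determined by microplate alamar blue assay (MABA) following a published protocol.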

[2] = Toxicity in male Sprague-Dawley rat assessed as change in white blood cell count at 150 mg/kg/day, po administered for 4 weeks followed by 2 week recovery period (Rvb =6.12 +/- 1.10 10^9/L); format: organism-based; conditions: in vivo, 672 h
In short: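 SD rats aged 6-7 weeks, 24 per group (12 female, 12 male): vehicle, 50, 150 or 450 mg/kg/day given orally once daily for 4 weeks, then 2-week recovery. 8 per sex per group dissected after the last dose and 4 per sex after 14-day recovery. Hematology included WBC count, reported as mean ± SD (n = 12), compared with vehicle.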

[3] = MRT (0 to infinity) in Balb/c mouse at 2.5 mg/kg, iv by LC-MS/MS analysis; format: ADME, organism-based; conditions: in vivo
In short: (§1)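 Female BALB/c mice (20–25 g), five per route. Oral dose 25 mg/kg in 0.5% carboxymethyl cellulose; i.v. dose 2.5 mg/kg in 10% DMSO/physiological saline. Blood sampled 5 min–72 h after p.o. and 2 min–48 h after i.v. Analyte quantified by LC/MS/MS (ESI positive, C18, isocratic methanol/water). Parameters from non-compartmental analysis.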

[4] = Toxicity in male Sprague-Dawley rat assessed as change in hemoglobin count at 150 mg/kg/day, po administered for 4 weeks followed by 2 week recovery period (Rvb =144 +/- 5 g/L); format: organism-based; conditions: in vivo, 672 h
[5] = Terminal half life in Balb/c mouse at 25 mg/kg, po by LC-MS/MS analysis; format: ADME, organism-based; conditions: in vivo, read-out: beta t1/2 (converted)
In short: (§2)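 Female BALB/c mice, 20-25 g, five per route. Dosed 25 mg/kg p.o. in 0.5% carboxymethyl cellulose or 2.5 mg/kg i.v. in 10% DMSO/saline. Blood sampled 5 min-72 h (p.o.) or 2 min-48 h (i.v.), quantified by LC/MS/MS with ESI+. Parameters by non-compartmental analysis; F = (AUCpo×dose_iv)/(AUCiv×dose_po)×100%.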

[6] = Toxicity in female Sprague-Dawley rat assessed as change in platelet count at 50 mg/kg/day, po administered for 4 weeks followed by 2 week recovery period (Rvb =1051 +/- 122 10^9/L); format: organism-based; conditions: in vivo, 672 h
[7] = Toxicity in male Sprague-Dawley rat assessed as change in mean corpuscular volume at 150 mg/kg/day, po administered for 4 weeks followed by 2 week recovery period (Rvb =57.5 +/- 2.0 fL); format: organism-based; conditions: in vivo, 672 h
HepG2 = assay: Cytotoxicity against human HepG2 cells assessed as reduction in cell viability measured after 48 hrs by MTT assay; format: cell-based; conditions: HepG2, 48 h
In short: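 Cytotoxicity on Vero or HepG2 cells by MTT assay, run as previously reported.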

[8] = AUC (0 to t) in Balb/c mouse at 25 mg/kg, po by LC-MS/MS analysis; format: ADME, organism-based; parameters: dose 25 mg/kg; conditions: in vivo; in short: as §1
[9] = Mutagenicity in Salmonella typhimurium TA98 up to 1000 ug measured after 48 to 72 hrs in absence of S9 fraction by Ames test; format: toxicity; conditions: salmonella enterica subsp. enterica serovar typhimurium, dose <=1000 µg, time 48-72 hrs
In short: (§3)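 Mini-Ames, plate incorporation in 6-well format. Bacteria, compound (DMSO vehicle, top 1000 µg/well), and 10% S9 mix or PBS were mixed into molten agar at 45°C and poured over minimal agar, then incubated 37°C for 48-72 h. Revertants were counted manually and the background lawn inspected. A result is positive at ≥2-fold the mean vehicle revertants with a dose-related increase.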

[10] = Mutagenicity in Salmonella typhimurium TA98 up to 1000 ug measured after 48 to 72 hrs in presence of S9 fraction by Ames test; format: toxicity, subcellular; conditions: salmonella enterica subsp. enterica serovar typhimurium, dose <=1000 µg, time 48-72 hrs; in short: as §3
[11] = Tmax in Balb/c mouse at 25 mg/kg, po by LC-MS/MS analysis; format: ADME, organism-based; conditions: in vivo; in short: as §2
[12] = biological target: T1, Amine oxidase [flavin-containing] A (Homo sapiens, UniProt P21397); assay: Inhibition of recombinant human MAOA expressed in baculovirus infected insect cells using kynuramine as substrate measured after 20 mins by LC-MS/MS analysis
T1 sequence (P21397 whole entry): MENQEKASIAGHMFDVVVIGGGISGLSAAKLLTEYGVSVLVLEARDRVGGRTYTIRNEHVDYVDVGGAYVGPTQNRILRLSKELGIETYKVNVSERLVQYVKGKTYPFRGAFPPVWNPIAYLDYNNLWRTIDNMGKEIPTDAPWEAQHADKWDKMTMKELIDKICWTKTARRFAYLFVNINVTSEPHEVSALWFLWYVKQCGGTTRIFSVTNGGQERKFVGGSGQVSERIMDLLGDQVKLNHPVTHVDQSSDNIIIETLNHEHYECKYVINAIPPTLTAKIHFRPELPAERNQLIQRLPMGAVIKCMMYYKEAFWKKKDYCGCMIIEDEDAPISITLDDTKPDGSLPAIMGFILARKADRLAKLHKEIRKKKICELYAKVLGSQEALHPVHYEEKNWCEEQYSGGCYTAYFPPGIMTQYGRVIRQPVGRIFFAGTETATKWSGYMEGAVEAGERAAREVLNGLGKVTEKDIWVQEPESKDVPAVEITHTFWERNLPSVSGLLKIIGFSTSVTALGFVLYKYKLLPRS
In short: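 Recombinant human MAO-A or MAO-B (50 μg/mL) in 100 mM potassium phosphate pH 7.4 with 5 mM MgCl2. Kynuramine substrate at 50 μM (MAO-A) or 25 μM (MAO-B). […] 4-Hydroxyquinoline formation measured by LC-MS/MS versus vehicle; IC50 derived.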

[13] = MRT (0 to infinity) in Balb/c mouse at 25 mg/kg, po by LC-MS/MS analysis; format: ADME, organism-based; conditions: in vivo; in short: as §1
[14] = Toxicity in CD-1 mouse assessed as increase in bone marrow micronucleus formation up to 2000 mg/kg, po administered daily via gavage for 2 days measured measured 18 to 24 hrs post last dose by microscopic analysis; format: organism-based; conditions: in vivo, 48 h, time 2 day
In short: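 Male CD-1 (ICR) mice, 28.3-33.3 g, 3 per group. Oral gavage on 2 consecutive days, 24 h apart, at 100-2000 mg/kg; 500, 1000 and 2000 mg/kg analysed. Bone marrow harvested 18-24 h after last dose and scored microscopically for micronucleus frequency and PCE/total erythrocytes.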

[15] = AUC (0 to t) in Balb/c mouse at 2.5 mg/kg, iv by LC-MS/MS analysis; format: ADME, organism-based; parameters: dose 2.5 mg/kg; conditions: in vivo; in short: as §1
[16] = Toxicity in female Sprague-Dawley rat assessed as change in white blood cell count at 150 mg/kg/day, po administered for 4 weeks followed by 2 week recovery period (Rvb =3.61 +/- 0.75 10^9/L); format: organism-based; conditions: in vivo, 672 h
[17] = biological target: Voltage-gated inwardly rectifying potassium channel KCNH2 (Homo sapiens, UniProt Q12809); assay: Inhibition of human ERG expressed in HEK293 cells by whole cell manual patch clamp method; format: cell-based
Chain of Voltage-gated inwardly rectifying potassium channel KCNH2 (Q12809 whole entry): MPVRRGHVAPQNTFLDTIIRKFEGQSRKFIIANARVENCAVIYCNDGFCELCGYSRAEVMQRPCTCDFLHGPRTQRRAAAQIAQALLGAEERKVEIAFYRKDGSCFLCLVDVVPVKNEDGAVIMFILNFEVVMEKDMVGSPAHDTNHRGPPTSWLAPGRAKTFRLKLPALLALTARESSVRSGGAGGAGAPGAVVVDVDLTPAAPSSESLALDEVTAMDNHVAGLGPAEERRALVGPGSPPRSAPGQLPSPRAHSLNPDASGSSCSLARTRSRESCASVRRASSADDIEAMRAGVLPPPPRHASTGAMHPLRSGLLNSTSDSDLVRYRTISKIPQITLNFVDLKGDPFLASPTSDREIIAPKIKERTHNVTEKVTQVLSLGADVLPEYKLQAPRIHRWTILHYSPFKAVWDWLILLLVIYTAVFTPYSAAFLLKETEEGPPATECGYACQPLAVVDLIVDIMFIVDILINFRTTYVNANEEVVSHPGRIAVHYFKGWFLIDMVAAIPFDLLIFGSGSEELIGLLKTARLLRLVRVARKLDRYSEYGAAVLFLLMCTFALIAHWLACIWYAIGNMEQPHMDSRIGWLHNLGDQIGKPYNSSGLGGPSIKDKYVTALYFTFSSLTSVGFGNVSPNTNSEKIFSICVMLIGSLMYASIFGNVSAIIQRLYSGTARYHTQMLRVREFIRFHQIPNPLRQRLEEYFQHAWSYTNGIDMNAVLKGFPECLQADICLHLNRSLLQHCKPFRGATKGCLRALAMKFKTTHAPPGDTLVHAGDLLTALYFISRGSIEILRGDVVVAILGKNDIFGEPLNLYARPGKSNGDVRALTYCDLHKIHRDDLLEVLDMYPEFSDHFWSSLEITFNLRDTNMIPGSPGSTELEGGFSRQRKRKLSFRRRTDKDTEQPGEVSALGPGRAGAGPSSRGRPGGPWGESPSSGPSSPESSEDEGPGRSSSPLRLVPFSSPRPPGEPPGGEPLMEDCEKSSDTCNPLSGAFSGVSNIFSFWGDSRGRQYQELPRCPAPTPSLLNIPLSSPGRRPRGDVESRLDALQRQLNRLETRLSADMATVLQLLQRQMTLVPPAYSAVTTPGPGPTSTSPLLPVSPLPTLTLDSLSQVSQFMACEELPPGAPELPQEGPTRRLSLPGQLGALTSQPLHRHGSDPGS
In short: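 HEK293 cells stably transfected with hERG; currents recorded by whole-cell manual patch clamp at 25 °C, sampled at 10 kHz. Five concentrations (0.3–30 μM) in duplicate for IC50; dofetilide as positive control.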

SMILES	MIC [1] [mg/L]	Activity [2]	MRT inf [3] [h]	Activity [4] [g/L]	half-life [5] [h]	Activity [6]	Activity [7] [fL]	IC50 (HepG2) [mg/L]	AUC(0-t) [8] [µg·h/mL]	Activity [9]	Activity [10]	Tmax [11] [h]	pIC50 [12]	MRT inf [13] [h]	Activity [14]	AUC(0-t) [15] [µg·h/mL]	Activity [16]	pIC50 [17]
CC(=O)NC[C@@H]1OC(=O)N2c3cc(F)c(N4CCSCC4)cc3OC[C@@H]12	0.03 (≈ 0.0787 µM)	6.11 10^9/L	0.691	141	14.7	1094 10^9/L	58.5	> 64	6.48	Non-Toxic	Non-Toxic	0.25	4.35	15.2	Non-Toxic	1.16	3.04 10^9/L	< 4.52
CC(=O)NC[C@@H]1OC(=O)N2c3cc(F)c(N4CC[S+]([O-])CC4)cc3OC[C@@H]12	0.46 (≈ 1.16 µM)		6.22		6.28			> 64	8.75	Non-Toxic	Non-Toxic	0.5	< 4.00	10.8	Non-Toxic	0.443		< 4.52
